Assay outcomes (PubChem BioAssay)
Only some compounds are listed: those with a hit (about 3.4% of all), similar ones and a draw of the others.
LANA-H2B inh = blocks KSHV LANA binding to histone H2A/H2B; cell-free LANA-H2A/H2B peptide, fluorescence polarization; inhibition, % (concentration not given with the values); hit rate 0.6% among 320,000; AID 2629; in the data active means inhibition mostly above about 10%, no sharp cut-off; inactive means mostly below about 6.7%
TAAR1 ag = human TAAR1 agonism; AID 624467; activation, % at 3 µM; CHO RD-HGA16 TAAR1, Fluo-8 calcium fluorescence; vehicle wells 0%, saturating PEA agonist 100%; Q96RJ0; hit rate 0.99% among 360,000;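 active means activation above the mean activation of all test compounds in the run plus 3 SD, cut at about 38% in these data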
Target sequence (Q96RJ0 whole entry, looked up): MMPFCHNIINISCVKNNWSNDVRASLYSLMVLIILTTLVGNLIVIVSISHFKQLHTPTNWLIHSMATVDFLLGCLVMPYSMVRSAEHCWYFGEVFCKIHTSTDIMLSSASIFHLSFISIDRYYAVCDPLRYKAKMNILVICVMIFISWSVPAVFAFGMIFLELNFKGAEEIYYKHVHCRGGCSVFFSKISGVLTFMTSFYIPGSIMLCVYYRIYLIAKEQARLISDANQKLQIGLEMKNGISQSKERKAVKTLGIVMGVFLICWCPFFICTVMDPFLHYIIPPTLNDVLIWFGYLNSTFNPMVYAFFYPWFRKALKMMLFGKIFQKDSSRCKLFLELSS
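Benchmarks: low control DMSO, high control PEA (EC100); System: CHO RD-HGA16 cells carrying human TAAR1 plus Gα16; Detection: Fluo-8 fluorescence, 5 s baseline then 140 s kinetic read; Schedule: 17-24 h plating, Fluo-8 75 min 37 °C, 30 min RT; Read-out basis: % activation from peak over basal fluorescence ratio, DMSO-to-PEA scaled.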
TRPML3 agonist = human mucolipin-3 channel agonism. Q8TDD5. HEK293 TRPML3-YFP, Fluo-8 calcium fluorescence; 100% = the carbachol control signal. activation, % at 3 µM. hit rate 0.29% among 220,000. AID 1448;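 active means activation above its plate's cutoff, the mean activation of the plate's test wells plus 3 SD, cut at about 12% in these data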
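Test system: TRPML3-YFP stable HEK293 cells. Doses: single point at 3 µM. Incubation: dye loading 1 h 37 °C then 30 min ambient, 125 s read. Signal: Fluo-8 calcium dye fluorescence, ex 470-495, em 515-575 nm. Measure: percent activation from peak-to-basal fluorescence ratio, scaled between DMSO and carbachol.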
TRPN1 ag = agonists of zebrafish TRPN1 channel | hit rate 0.18% among 220,000 | AID 1424 | activation, % at 3 µM | HEK293 zebrafish TRPN1-YFP, Fluo-8 calcium fluorescence; 100% = response to 87 µM carbachol;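 active means activation above its plate's cutoff, the mean activation of test wells on that plate plus 3 SD, cut at about 19% in these data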
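Control set: carbachol 87 µM as high control, DMSO as low control; system: HEK293 stable line with zebrafish TRPN1-YFP; read-out: % activation versus carbachol response; detection: intracellular calcium fluorescence with Fluo-8; doses: single test compound dose, 3 µM nominal, 0.3% DMSO; schedule: dye 1 h 37 °C plus 30 min RT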
TAAR1 antag = antagonists of human TAAR1 | inhibition, % at 3 µM | CHO RD-HGA16 TAAR1, Fluo-8 calcium fluorescence, antagonist | Q96RJ0 | hit rate 1.5% among 360,000;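 active means inhibition above a per-plate cutoff, the mean inhibition of test compounds on that plate plus 3 SD, cut at about 49% in these data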
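System: RD-HGA16 CHO cells with stable hTAAR1 and Gα16 | Probe or stimulus: EC80 β-phenethylamine stimulus | Dosing: 3 µM, single point | Times: Dye loading 75 min at 37 °C, then 30 min room temperature | Measured by: Fluo-8 calcium-sensitive fluorescence | Read-out basis: % inhibition of agonist calcium response | Replicates: n of 1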
GPR7 antag = blocks human GPR7 receptor signaling; hit rate 1.1% among 290,000; GPR7-expressing cells, fluorescence antagonist assay; inhibition, % at 4.4 µM; AID 1861; P48145; in the data active means inhibition above about 16%, passing the limit was not always enough;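 further: cells stimulated with the agonist NPW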
nonsel antag count = counter-screen for TAAR1 antagonists: nonselective antagonists. hit rate 77% among 2,400. shares compounds with TAAR1 antag. counterscreen cell line, calcium fluorescence, antagonist mode. AID 651780. inhibition, % at 3 µM; in the data active means inhibition above about 22%;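 further: CHO-Ga16 host cells stimulated with ATP at an EC80 level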
TAAR1 antag conf = human TAAR1 antagonism, confirmed; hit rate 40% among 2,400; inhibition, % at 3 µM; TAAR1-expressing cells, fluorescence antagonist read-out; shares compounds with TAAR1 antag; AID 651785; in the data active means inhibition above about 49%;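 further: CHO-Ga16 host cells challenged with agonist PEA near its EC80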
Ga16 nonsel ag = nonselective Ga16 agonism, counter-screen; shares compounds with TAAR1 antag; Ga16-expressing cells, calcium fluorescence, agonist counterscreen; activation, % at 3 µM; hit rate 18% among 2,400; AID 651953; in the data active means activation above about 12%
TAAR1 ag counter = TAAR1 agonism, antagonist counter-screen; shares compounds with TAAR1 antag; hTAAR1 cell line, fluorescence activation, agonist mode; activation, % at 3 µM; hit rate 2% among 2,400; in the data active means activation above about 37%;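 further: CHO cells stably expressing TAAR1 with calcium dye readout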
Hits are given with their value; – = inactive; · = not tested or not shown.

SMILES	LANA-H2B inh	TAAR1 ag	TRPML3 agonist	TRPN1 ag	TAAR1 antag	GPR7 antag	nonsel antag count	TAAR1 antag conf	Ga16 nonsel ag	TAAR1 ag counter
O=C(N/N=C/c1ccc(Br)s1)c1ccco1	–	–	–	–	–	–	·	·	·	·
COc1cc2sc3ccc(C#CC4(O)CCCCC4)cc3c(=O)c2cc1OC	–	–	·	·	–	·	·	·	·	·
COc1cc(/C=N/NC(=O)c2cccc(NC(=O)c3ccccc3)c2)ccc1O	–	–	·	·	65	–	31	57	–	–
CCN(c1ccccc1)S(=O)(=O)c1ccc(Cl)c(C(=O)OCC(=O)c2[nH]c(C)c(C(C)=O)c2C)c1	–	–	–	–	63.5	–	–	–	–	–
COc1cc2c(cc1OC)/C(=C/C(=O)c1cccc([N+](=O)[O-])c1)NCC2	–	–	·	·	49.5	–	25.5	–	–	–
CCC1(c2ccc(F)cc2)NC(=O)N(CC(=O)N2c3ccccc3NC(=O)CC2C)C1=O (centres undefined)	–	–	·	·	–	·	·	·	·	·
CCOC(=O)c1ccc(NC(=O)CN(C)S(=O)(=O)c2ccc(Br)s2)cc1	–	–	–	–	85	–	38	–	–	–
S=c1[nH]nc(-c2ccncc2)n1Cc1ccccc1	–	–	–	–	–	–	·	·	·	·
C/C(=N\NC(=O)COc1ccccc1[N+](=O)[O-])c1cccc(NC(=O)c2ccncc2)c1	–	–	·	·	86	–	38	58	15	–
O=C(c1ccc(S(=O)(=O)Nc2ccccc2)cc1)N1CCC1	–	–	·	·	–	·	·	·	·	·
CC(C)(C)OC(=O)N1C[C@@]23C[C@H](c4cccc(F)c4)[C@@H](C[C@@H]2S1(=O)=O)O3	·	–	·	·	–	·	·	·	·	·
N=C1/C(=C/c2ccc(-c3cccc(C(=O)O)c3)o2)C(=O)N=C2SC(CC(=O)N3CCOCC3)=NN12	–	–	·	·	–	–	·	·	·	·
Nc1ccc(C(=O)N/N=C\c2ccc(OC(=O)c3ccccc3Cl)cc2)cc1	–	–	·	·	68	–	29	59	–	–
CCC1CN(C(=O)N2CCC(C(=O)NCc3ccc(C)o3)CC2)c2cc(C)ccc2O1 (centres undefined)	–	–	·	·	–	–	·	·	·	·
CCC1CN(C(=O)N2CCC(C(=O)NCc3ccco3)CC2)c2cc(C)ccc2O1 (centres undefined)	–	–	·	·	50	–	28	49	–	–
CCOC(=O)C1=C(C(=O)OCC)C2N(Cc3ccc(C#N)cc3)c3ccccc3[C@@]23C[C@@H](C(=O)OC)N(S(=O)(=O)c2ccccc2)C3=N1 (some centres undefined)	·	–	·	·	–	·	·	·	·	·
COc1ccc2[nH]cc(C(=O)NCCc3ccccc3)c(=O)c2c1	–	–	·	·	–	–	·	·	·	·
COc1ccccc1OCCCOc1ccc(/C=C2\SC(=O)NC2=O)cc1OC	–	–	·	·	82	–	34	53	–	–
COc1ccc(/C=N/NC(=O)c2cc3c(ccc4ccccc43)o2)c(OC)c1	·	–	·	·	63	–	22	–	–	–
Cc1ccc(C)c(Nc2cc(C(=O)NCc3cccnc3)c3ccccc3n2)c1	–	–	–	–	50	–	22	–	–	–
CCOc1ccc(NC(=O)CN(C)C(=O)c2cc3c(s2)CCC(C)C3)cc1OCC (centres undefined)	–	–	·	·	–	·	·	·	·	·
COc1ccc(CCNc2oc(COc3ccccc3F)nc2C#N)cc1OC	–	–	–	–	59	–	37	49	12	–
Cc1nc(N2CCN(Cc3ccc4c(c3)OCO4)CC2)c2oc3ccccc3c2n1	·	–	·	·	72	·	–	–	–	–
O=C(COC(=O)c1ccc(Cl)nc1)NNC(=O)c1ccc(Br)cc1	–	–	·	·	–	·	·	·	·	·
CCOc1cccc(C=NNC(=O)C(=O)Nc2cccc(C(F)(F)F)c2)c1O	·	–	·	·	–	·	·	·	·	·
Cc1cccn2c(=O)c3cc(C#N)c(=NC(=O)c4cccs4)n(CC(C)C)c3nc12	–	–	–	–	–	–	·	·	·	·
